Screening results from PubChem BioAssay.
Hits are enriched below; roughly 2.5% of the tested compounds scored in any of these assays.
Env fusion inh – inhibitors of HIV Env-mediated cell fusion; HeLa-JRFL Env/CEM21 cell fusion, luciferase; inhibition, % at 12.3 µM; hit rate 1.1% among 360,000;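 active = mean replicate inhibition score of at least 50 and every replicate individually at or above 50; inconclusive = only one of the two criteria met; inactive = mean below 50 and not all replicates reaching 50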
AF4-AF9 inh – blocks AF4 peptide binding to human AF9; P42568; AlphaScreen, biotin-AF4 peptide binding to FLAG-AF9; inhibition, % at 10 µM; hit rate 0.47% among 350,000; AID 651704;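 active = every replicate reaching a set inhibition limit, whatever the replicate mean, cut at about 25% in these data; inconclusive = mean inhibition reaches that limit but some replicates miss it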
Target sequence (P42568 whole entry, looked up): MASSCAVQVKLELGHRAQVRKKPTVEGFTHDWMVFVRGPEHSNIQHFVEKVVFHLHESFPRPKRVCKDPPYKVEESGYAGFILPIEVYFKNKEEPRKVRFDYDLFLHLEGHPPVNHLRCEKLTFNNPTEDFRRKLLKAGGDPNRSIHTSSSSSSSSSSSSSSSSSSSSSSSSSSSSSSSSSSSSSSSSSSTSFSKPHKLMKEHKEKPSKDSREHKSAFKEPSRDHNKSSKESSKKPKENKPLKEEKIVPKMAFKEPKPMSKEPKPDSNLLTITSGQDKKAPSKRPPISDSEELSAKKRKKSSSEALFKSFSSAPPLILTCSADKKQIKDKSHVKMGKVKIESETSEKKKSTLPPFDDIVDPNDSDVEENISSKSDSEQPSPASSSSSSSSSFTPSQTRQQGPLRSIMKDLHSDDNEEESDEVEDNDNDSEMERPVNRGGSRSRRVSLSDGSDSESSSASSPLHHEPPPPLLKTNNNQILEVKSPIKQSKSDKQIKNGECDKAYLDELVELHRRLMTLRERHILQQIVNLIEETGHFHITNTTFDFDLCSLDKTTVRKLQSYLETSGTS
FN deposit inh – fibronectin deposition inhibition; hit rate 0.086% among 350,000; AH1F fibroblasts, Alexa488-fibronectin deposition fluorescence, overnight; inhibition, % at 12.6 µM;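 active = mean inhibition across replicates of 30% or more, regardless of how many single replicates reach that level; inconclusive = mean under 30% yet at least half of replicates reach 30%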
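test system = AH1F fibroblasts assembling fluorescent fibronectin matrix | quantity = 10000 AH1F cells per well | buffer or medium = DMEM plus 2% serum, read in PBS | doses = single dose, pinned | incubation = 1 h cell attachment, overnight exposure to compound and label | detection = fluorescence at 485 nm excitation, 525 nm emission | read-out basis = inhibition from reduced deposited-fibronectin fluorescence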
PAX8 reporter – PAX8 transcriptional activity inhibition; RMG-I TPO-luciferase reporter, SteadyGlo, 24 h; inhibition, % at 12.6 µM; hit rate 1.2% among 360,000; AID 652154;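 active = mean replicate inhibition at least 60% with every replicate also reaching 60%; inconclusive = only one of the two criteria is met; inactive = mean below 60% and not all replicates reaching 60%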;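 note: luciferase light reporting Pax8 driven TPO promoter activity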
EWS-Fli inh – inhibitors of EWS/Fli oncoprotein transcriptional activity; A673 NR0B1-luciferase reporter, viability-normalised; inhibition, % at 12.6 µM; hit rate 0.67% among 350,000;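 active = mean inhibition of at least 50% after viability correction, with every replicate also passing that limit; inconclusive = mean reaches 50% but only one of two replicates passes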;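 note: firefly luciferase signal divided by Alamar Blue viability fluorescence both relative to DMSO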
Glyco luc inh – N-linked glycosylation inhibition; D54 ERlucT glycosylation luciferase reporter, 24 h; percent of 100 nM tunicamycin response; AID 588692; reporter increase, % at 12.5 µM; hit rate 0.23% among 360,000;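 active = mean luciferase reporter signal, scaled so untreated is 0 and the glycosylation-blocking control 100, at or above a set limit in every replicate; inconclusive = mean reaches the limit but not every replicate does; inactive = mean below the limit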;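 note: luciferase carries N-glycosylation sites so blocking glycosylation raises the light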
Alpha interfer – AlphaScreen signal interference counter-screen hit; shares compounds with AF4-AF9 inh; signal luminescence; AC50, µM (titrated, usually from 12 µM); hit rate 45% among 530; AID 720494; cut-off not given, nearly all actives have AC50 up to about 14 µM
Each line names hits and unclear results; the compound was inactive in the other large screens (follow-up assays come after a bar, where shown); ! = not active in a repeat.

Fc1ccc(C(c2ccc(F)cc2)N2CCN(C/C=C/c3ccccc3)CC2)cc1	AF4-AF9 inh 34.5! | Alpha interfer inactive
CO[C@H]1CN(C)C(=O)c2ccc(NS(C)(=O)=O)cc2OC[C@H](C)N(C(=O)C2CC2)C[C@@H]1C	none (no result: Env fusion inh, Glyco luc inh)
CC1CN(C)C(C)c2c1oc1ccc(N)cc21 (stereo not drawn)	AF4-AF9 inh 35.0 | Alpha interfer inactive
C[C@@H]1CN([C@@H](C)CO)C(=O)c2cc(-c3cccc(C#N)c3)cnc2O[C@H]1CN(C)C(=O)c1cnccn1	none (no result: Glyco luc inh)
Cc1cccc(C)c1N=Nc1c(C)cc(O)cc1C	AF4-AF9 inh 35.3 | Alpha interfer 10.1µM
COc1ccc(C)cc1Nc1n[n+](-c2ccccc2)c(-c2c(Cl)cccc2Cl)s1	Env fusion inh inconclusive, AF4-AF9 inh 45.2 (no result: Glyco luc inh) | Alpha interfer inactive
CC(=NNC(=S)N1CCN(C2CCCCCC2)CC1)c1ccccn1	AF4-AF9 inh 45.6, PAX8 reporter 94.4 | Alpha interfer 1.18µM
COC(=O)Cc1nnn2c1[C@H](C)[C@H](c1ccccc1Br)OC[C@H](C)C2	none (no result: Glyco luc inh)
C[C@@H]1CN([C@@H](C)CO)C(=O)c2cccc(NS(=O)(=O)c3cccs3)c2O[C@@H]1CN(C)S(C)(=O)=O	none (no result: FN deposit inh, PAX8 reporter, Glyco luc inh)
Fc1ccc(-[n+]2nc(Nc3ccccc3)sc2-c2c(Cl)cccc2Cl)cc1	AF4-AF9 inh 33.8 | Alpha interfer inactive
Cc1ccc2nc(-c3ccc(NC(=S)NC4CC(C)(C)NC(C)(C)C4)cc3)sc2c1	AF4-AF9 inh 44.8, PAX8 reporter 91.1 | Alpha interfer inactive
C[C@@H]1CN([C@H](C)CO)C(=O)Cc2cc(NC(=O)Cc3cn(C)c4ccccc34)ccc2O[C@H]1CN(C)S(C)(=O)=O	none (no result: Env fusion inh, FN deposit inh, Glyco luc inh)
C(=C\c1ccccc1)/CN1CCN(C(c2ccccc2)c2ccccc2)CC1	none
Cc1noc(C)c1NC(=O)Nc1ccc2c(c1)C(=O)N([C@H](C)CO)C[C@H](C)[C@@H](CN(C)C)OCCCC[C@H](C)O2	none (no result: AF4-AF9 inh, FN deposit inh, Glyco luc inh)
CC(=O)Nc1ccc(NC(=O)c2csc([C@@H]3C[C@H](O)[C@@H](CO)O3)n2)cc1	none
S=C(Nc1ccc(Cl)c(Cl)c1)N1CCCC1	none
O=C(Nc1ccc(N2CCCC2)c(Cl)c1)c1ccc([N+](=O)[O-])o1	AF4-AF9 inh 49.1, Glyco luc inh 46.3 | Alpha interfer 13µM
COc1cc2ccc3c(CCN(C)C)cc(OC)c(OC)c3c2cc1OC	none
CCCN1[C@@H]2Cn3c(ccc(-c4ccc(OC)cc4)c3=O)[C@H]1[C@@H](C(=O)NCC)[C@@H]2CO	none (no result: Env fusion inh, FN deposit inh, PAX8 reporter, Glyco luc inh)
CCOCCCNC(=O)c1cc2c(s1)-c1ccccc1SC2	none
CN=c1scc(-c2ccc(OC)cc2)n1/N=C(\C)c1cccnc1	AF4-AF9 inh 48.2 | Alpha interfer 11.4µM
O=[N+]([O-])c1ccccc1/C=C/C=N/N1CCCCC1	AF4-AF9 inh 26.5 | Alpha interfer 12.9µM
N#Cc1nc(-c2cccs2)oc1N1CCN(Cc2ccccc2)CC1	AF4-AF9 inh 30.6 (no result: Env fusion inh, FN deposit inh, PAX8 reporter) | Alpha interfer inactive
CN(CCc1ccccc1)C(=O)c1ccc(NC(=O)Cc2ccc(NC(=O)C3CCN(C(=O)C4CCCC4)CC3)cc2)cc1	AF4-AF9 inh 33.1 | Alpha interfer inactive
CCC(=O)N1CC2(C1)CN(Cc1cccc(Cl)c1)[C@@H](CO)c1[nH]c3cc(OC)ccc3c12	none (no result: Env fusion inh, AF4-AF9 inh, PAX8 reporter, EWS-Fli inh, Glyco luc inh)
COc1ccc(S(=O)(=O)N2CCC3(CC2)CN(C(=O)c2cccnc2)[C@@H](CO)c2c3c3ccc(OC)cc3n2C)cc1	none (no result: FN deposit inh, PAX8 reporter, Glyco luc inh)
CN(C)c1cc2c3ccccc3n(C)c2cc1N	AF4-AF9 inh 27.7 | Alpha interfer inactive
CN1CCN(c2ccc(S(=O)(=O)N3CCCCC3)cc2NC(=O)/C=C/c2ccc(Cl)c([N+](=O)[O-])c2)CC1	AF4-AF9 inh inconclusive, PAX8 reporter 87.7 | Alpha interfer inactive
Cn1cnc(CCNC(=O)C[C@@H]2CC[C@@H]3[C@H](COC[C@H](O)CN3C(=O)C3CC3)O2)c1	none (no result: Env fusion inh, Glyco luc inh)
CCCCOc1ccc2c(c1)C(=O)c1cc(O)ccc1-2	AF4-AF9 inh 33.2 (no result: FN deposit inh) | Alpha interfer inactive
COC(=O)C[C@@H]1CC[C@@H]2[C@H](COc3ccc(NC(=O)c4cnccn4)cc3C(=O)N2C)O1	none (no result: Env fusion inh, Glyco luc inh)
NC(=O)c1ccsc1NC(=O)COC(=O)c1ccc([N+](=O)[O-])o1	none (no result: Env fusion inh)
O=[N+]([O-])c1ccc(/C=N/Nc2ccnc3cc(Cl)ccc23)o1	AF4-AF9 inh 27.6 | Alpha interfer inactive
COc1ccc2ccccc2c1-c1sc(Nc2ccccc2)n[n+]1-c1ccc(F)cc1	AF4-AF9 inh 43.1 | Alpha interfer inactive
CC1CCN(C2=C(NS(=O)(=O)c3ccc(Br)cc3)C(=O)c3ccccc3C2=O)CC1	AF4-AF9 inh 50.0 (no result: EWS-Fli inh) | Alpha interfer inactive
COc1ccc(N2CCC(CNC(=S)Nc3ccc(C)cc3C)C2)cc1 (stereo not drawn)	AF4-AF9 inh inconclusive | Alpha interfer inactive
CCCN(C)C[C@H]1Oc2ncc(Br)cc2C(=O)N([C@H](C)CO)C[C@H]1C	none (no result: PAX8 reporter, Glyco luc inh)
Cc1cc(/C=N/n2c(COc3ccccc3C)nc3ccccc3c2=O)c(O)c([N+](=O)[O-])c1	AF4-AF9 inh 31.9 | Alpha interfer inactive
O=C1c2ccccc2C(Nc2ccc(S(=O)(=O)N3CCCCCC3)cc2)N1c1ccccn1 (stereo not drawn)	none
CO[C@@H]1CN(C)C(=O)c2ccc(NS(=O)(=O)c3ccc(C)cc3)cc2OC[C@H](C)N(Cc2nccs2)C[C@@H]1C	none (no result: Env fusion inh, Glyco luc inh)
Cc1c(C(=O)NCC(c2ccco2)N(C)C)oc2c(Cl)cccc12 (stereo not drawn)	AF4-AF9 inh inconclusive | Alpha interfer inactive
CCN(CC)c1ccc(C(=C2C=CC(=[N+](CC)CC)C=C2)c2ccc(S(=O)(=O)O)cc2S(=O)(=O)[O-])cc1	AF4-AF9 inh 59.6 (no result: Env fusion inh) | Alpha interfer 7.89µM
NC1=NC[C@H](Cc2ccc(O)cc2)N1CCc1cccc2ccccc12	AF4-AF9 inh 32.1 | Alpha interfer inactive
CNc1ccccc1C(C)(C)c1cc(-c2cccc(Br)c2)no1	none (no result: FN deposit inh)
COc1ccc(-c2csc3ncnc(N4CCN(S(=O)(=O)c5cccs5)CC4)c23)cc1	none (no result: PAX8 reporter)
COc1ccc(OCC(=O)Nc2ccc(S(=O)(=O)Nc3cc(C)on3)cc2)cc1	none
CCOC(=O)C1CCN(C2=C(NS(=O)(=O)c3ccc(Cl)cc3)C(=O)c3ccccc3C2=O)CC1	AF4-AF9 inh 29.5 | Alpha interfer inactive
CCn1c(C)c(C(C)=O)c(N2CCN(c3ccc(OC)cc3)CC2)nc1=S	AF4-AF9 inh 31.6 (no result: FN deposit inh) | Alpha interfer inactive
Nc1ccc(O)c2c1C(=O)c1ccccc1C2=O	AF4-AF9 inh 37.8 (no result: Env fusion inh, FN deposit inh, PAX8 reporter) | Alpha interfer inactive
COc1cc(NC2c3ccccc3C(=O)N2Cc2ccccc2Cl)cc(OC)c1OC (stereo not drawn)	none
O=C(Nc1ccc(F)cc1)N1CC(=O)N2[C@H](CO)[C@H](c3ccc(C#Cc4ccc(F)cc4)cc3)[C@H]2C1	none (no result: Env fusion inh, Glyco luc inh)
